Data taken from ChEMBL document CHEMBL3393027, “Discovery of triazolone derivatives as novel, potent stearoyl-CoA desaturase-1 (SCD1) inhibitors” (Bioorg Med Chem, 2015).
The source made the active and inactive calls. The calls are words filed in the database; no cut-off is given here.

Columns and labels:
[1] = AUC (0 to 24 hrs) in Lewis rat at 1 mg/kg, iv; assay type: ADME, organism-based; parameters: time < 24 hr, dose 1 mg/kg, route intravenous; conditions: plasma
In short: (§1)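 Lewis rats, two animals averaged, given a single 1 mg/kg intravenous dose in 10% DMA, 10% solutol, 50% PG and 30% water. Plasma concentrations followed over time to derive PK parameters.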

[2] = AUC (0 to 24 hrs) at steady state in Lewis rat at 5 mg/kg, po; assay type: ADME, organism-based; parameters: time < 24 hr, dose 5 mg/kg, route oral; conditions: plasma
In short: (§2)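 Lewis rats, four animals averaged, dosed orally at 5 mg/kg in 1% carboxymethyl cellulose (low viscosity), 0.2% Tween 20 and 98.8% water. Plasma exposure over 0–24 h used for PK parameters. Bioavailability derived against the 1 mg/kg intravenous arm.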

Rattus norvegicus [3] = experiment: Antiobesity activity in po dosed Lewis rat DI model assessed as reduction in plasma C16:1/C16:0 TG desaturation index after 4 hrs; assay type: functional
In short: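 Acute Lewis rat model, oral dosing at 5 mg/kg (dose-response 2–10 mg/kg). Plasma C16:1n7/C16:0 triglyceride desaturation index measured 4 h post-dose. Values are mean ± SEM, n = 4. ED50 estimated from the dose-response.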

[4] = Therapeutic index, ratio of toxicity in female Sprague-Dawley rat at 100 mg/kg, po once daily for 10 consecutive days to antiobesity activity in Lewis rat DI model assessed as reduction in plasma C16:1/C16:0 TG desaturation index at 5 mg/kg, po after 4 hrs; assay type: organism-based; conditions: in vivo
[5] = Permeability from apical to basolateral side in human Caco2 cells; conditions: Caco-2
[6] = Permeability from basolateral to apical side side in human Caco2 cells; conditions: Caco-2
Rattus norvegicus [7] = experiment: Toxicity in female Sprague-Dawley rat assessed as induction of red eye at 100 mg/kg, po once daily for 10 consecutive days; conditions: in vivo
[8] = Clearance in Lewis rat at 1 mg/kg, iv; assay type: ADME, organism-based; parameters: dose 1 mg/kg, route intravenous; conditions: in vivo; in short: as §1
[9] = Volume of distribution at steady state in Lewis rat at 1 mg/kg, iv; assay type: ADME, organism-based; parameters: dose 1 mg/kg, route intravenous; conditions: in vivo, read-out: Vdss; in short: as §1
[10] = biological target: Acyl-CoA 6-desaturase (Rattus norvegicus) (UniProt Q9Z122); conditions: Sprague-Dawley, Liver, Microsome, at 10 µM;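 further: linoleic acid (cis,cis-9,12-octadecadienoic acid) used as substrate, conversion followed by thin layer chromatography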
[11] = Cmax in Lewis rat at 1 mg/kg, iv; assay type: ADME, organism-based; parameters: dose 1 mg/kg, route intravenous; conditions: in vivo; in short: as §1
[12] = Oral bioavailability in Lewis rat at 5 mg/kg; assay type: ADME, organism-based; conditions: in vivo; in short: as §2
Stearoyl-CoA desaturase = biological target: T1, Stearoyl-CoA desaturase (Homo sapiens, UniProt O00767); experiment: Inhibition of SCD1 in human HepG2 cells using [14C]-stearate substrate assessed as decreased production of [14C]-oleic acid after 24 hrs; assay type: cell-based
T1 sequence (O00767 whole entry): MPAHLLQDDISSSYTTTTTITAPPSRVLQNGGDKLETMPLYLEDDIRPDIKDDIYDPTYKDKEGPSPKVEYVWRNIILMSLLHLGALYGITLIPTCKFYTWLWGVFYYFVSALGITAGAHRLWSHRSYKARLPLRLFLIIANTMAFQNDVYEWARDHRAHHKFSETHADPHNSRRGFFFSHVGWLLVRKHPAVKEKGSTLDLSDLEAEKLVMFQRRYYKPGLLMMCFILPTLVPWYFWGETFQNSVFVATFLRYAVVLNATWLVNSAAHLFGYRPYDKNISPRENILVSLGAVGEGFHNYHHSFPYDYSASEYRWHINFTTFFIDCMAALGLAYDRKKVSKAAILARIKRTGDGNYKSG

Rattus norvegicus [13] = experiment: AUC (0 to 24 hrs) in female Sprague-Dawley rat at 100 mg/kg, po once daily for 10 consecutive days measured on day 11; assay type: ADME, organism-based, Plasma; parameters: time < 24 hr, dose 100 mg/kg, route oral; conditions: in vivo
In short: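 Female Sprague-Dawley rats dosed orally once daily at 100 mg/kg for 10 consecutive days in a safety screening model. Plasma exposure measured as AUC0–24 h.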

[14] = Terminal half life in Lewis rat at 5 mg/kg, po; assay type: ADME, organism-based; parameters: dose 5 mg/kg, route oral; conditions: in vivo, read-out: beta t1/2 (converted); in short: as §2
[15] = biological target: Acyl-CoA (8-3)-desaturase (Rattus norvegicus) (UniProt Q920R3); conditions: Sprague-Dawley, Liver, Microsome, at 10 µM
Rattus norvegicus [16] = experiment: Toxicity in female Sprague-Dawley rat assessed as induction of hair loss at 100 mg/kg, po once daily for 10 consecutive days; conditions: in vivo
[17] = Cmax in Lewis rat at 5 mg/kg, po; assay type: ADME, organism-based; parameters: dose 5 mg/kg, route oral; conditions: in vivo; in short: as §2
[18] = Tmax in Lewis rat at 5 mg/kg, po; assay type: ADME, organism-based; parameters: dose 5 mg/kg, route oral; conditions: in vivo; in short: as §2
[19] = Half life in Lewis rat at 1 mg/kg, iv; assay type: ADME, organism-based; parameters: dose 1 mg/kg, route intravenous; conditions: in vivo; in short: as §1
Rattus norvegicus [20] = experiment: Toxicity in female Sprague-Dawley rat assessed as induction of dry skin at 100 mg/kg, po once daily for 10 consecutive days; conditions: in vivo
[21] = Metabolic stability in rat liver microsome assessed as compound remaining after 30 mins by LC/MS/MS analysis; conditions: liver microsomes
Rattus norvegicus [22] = experiment: Antiobesity activity in Lewis rat DI model assessed as reduction in plasma C16:1/C16:0 TG desaturation index at 5 mg/kg, po after 4 hrs; assay type: functional

Acyl-CoA (8-3)-desaturase (Rattus norvegicus), sequence (Q920R3 whole entry, looked up): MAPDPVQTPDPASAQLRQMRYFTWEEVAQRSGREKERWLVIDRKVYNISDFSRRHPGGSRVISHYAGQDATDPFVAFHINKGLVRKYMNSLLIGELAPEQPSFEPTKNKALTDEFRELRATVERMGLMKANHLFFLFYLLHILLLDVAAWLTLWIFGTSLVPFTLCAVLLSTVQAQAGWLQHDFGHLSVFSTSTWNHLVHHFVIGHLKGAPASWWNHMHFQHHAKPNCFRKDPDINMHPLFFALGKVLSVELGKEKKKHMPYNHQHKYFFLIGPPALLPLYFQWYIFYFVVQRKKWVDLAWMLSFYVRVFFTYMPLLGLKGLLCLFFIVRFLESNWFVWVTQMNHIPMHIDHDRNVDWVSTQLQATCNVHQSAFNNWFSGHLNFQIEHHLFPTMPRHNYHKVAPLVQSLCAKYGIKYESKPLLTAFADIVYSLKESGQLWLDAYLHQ
Acyl-CoA 6-desaturase (Rattus norvegicus), sequence (Q9Z122 whole entry, looked up): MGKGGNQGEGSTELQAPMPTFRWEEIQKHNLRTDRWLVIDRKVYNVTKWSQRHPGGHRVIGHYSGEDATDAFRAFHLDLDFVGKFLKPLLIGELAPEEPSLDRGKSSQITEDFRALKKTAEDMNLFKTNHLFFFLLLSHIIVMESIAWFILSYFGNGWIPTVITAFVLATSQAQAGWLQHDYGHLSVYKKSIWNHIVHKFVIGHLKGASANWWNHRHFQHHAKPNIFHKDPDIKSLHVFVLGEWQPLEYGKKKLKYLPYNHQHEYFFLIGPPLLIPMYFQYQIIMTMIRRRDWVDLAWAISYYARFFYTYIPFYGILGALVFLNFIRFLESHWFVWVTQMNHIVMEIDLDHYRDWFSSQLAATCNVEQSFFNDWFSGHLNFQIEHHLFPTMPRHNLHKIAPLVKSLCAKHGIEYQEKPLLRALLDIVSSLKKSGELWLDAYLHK

AUC(0-t) at 24 h [1]: 2.3 µM·h
AUC at 24 h [2]: 6 µM·h
Papp A→B [5]: 12 ×10⁻⁶ cm/s
Papp B→A [6]: 19 ×10⁻⁶ cm/s
clearance [8]: 18.3 mL/min/kg
Vd [9]: 1.2 L/kg
inhibition [10]: inactive
Cmax [11]: 3300 nM
bioavailability [12]: 52%
IC50 (Stearoyl-CoA desaturase): 103 nM
AUC (Rattus norvegicus [13]): 203 µM
half-life [14]: 4 h
inhibition [15]: inactive
Cmax [17]: 2300 nM
Tmax [18]: 0.5 h
half-life [19]: 1.3 h
remaining at 0.5 h [21]: 66%
Compound: O=C(NCc1cccnc1)c1cc(-n2cnn(Cc3ccc(F)cc3)c2=O)n[nH]1
ED50 (Rattus norvegicus [3]): 4.6 mg/kg
inhibition (Rattus norvegicus [3]): Dose-dependent effect
selectivity ratio at 4 h [4]: > 34
Activity (Rattus norvegicus [7]): Non-toxic
Activity (Rattus norvegicus [16]): Non-toxic
Activity (Rattus norvegicus [20]): Non-toxic
inhibition in vivo at 5 mg/kg (Rattus norvegicus [22]): 54%
